Assay results: PubChem BioAssay AID504383 (The Scripps Research Institute Molecular Screening Center, 2011)
Out of some 2,500 compounds screened, about 1,200 (48%) were called active.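 The calls were made as follows: active = mean activation above the low control average plus 3 SD, as set in the primary screen (cut at about 12% in these data); inactive = the rest.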 The set was probably picked from earlier hits. This is one part of the list.

Molecular target: Troponin I, cardiac muscle (Homo sapiens) + Troponin T, cardiac muscle (Homo sapiens) + Troponin C, slow skeletal and cardiac muscles (Homo sapiens) (UniProt P19429+P45379+P63316)
Assay: cardiac RTF calcium sensitivity activators, confirmation, biochemical, IANBD-TnC fluorescence, triplicate (AID 504383);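 also: 0% = DMSO at 0.472 mM calcium and 100% = DMSO at 2.9 mM calcium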
Settings: IANBD-labeled cardiac RTF, Ca2+ sensitivity fluorescence; at 7.2 µM; hits give high values; scaled from EC20 to saturating calcium; tested at EC20 calcium, 0.472 mM
Outline: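 System: Labelled thin filament complex | Technique: Filament fluorescence intensity | Benchmarks: Low control EC20 calcium, high control EC100 calcium | Timing: 15 min at 25 °C | Compound dosing: One dose, 7.2 µM nominal | Probe or stimulus: Ca2+ 0.472 mM, EC20 level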

activation, active:
CCN(CC)c1ccc(/C=C/c2cc(-c3ccccc3)c3ccccc3n2)cc1 19.4%, CCOC(=O)c1[nH]c2ccc(OCC)cc2c1CCCN1C(=O)c2ccccc2C1=O 156%, O=C(CSc1nnc(COc2ccccc2)o1)N1CCN(c2ccccc2)CC1 55.2%, S=C(Nc1cc(Cl)ccc1Oc1ccccc1)N1CCN(c2ccccn2)CC1 102%, CC(=O)n1cc(CO)c2ccccc21 262%, CCC[C@@H](CN1CCC[C@H]1CN1C(N)=NC[C@@H]1Cc1ccccc1)N1C[C@@H](Cc2ccccc2)N(CCCC2CCCC2)C1=N 38.3%, CCOC(=O)CCC(=O)NCc1ccc2c(c1)cc(C)n2C 11.9%, Cc1ccnc(N/C=C(\C#N)c2nc(-c3cccc(Br)c3)cs2)c1 27.5%, CCOC(=O)CSc1nc2c(c(=O)n(C)c(=O)n2C)n1Cc1ccccc1F 1280%, Cc1ccc(C(C)NC(=O)c2cccs2)cc1C (configuration not stated) 480%, Cc1cc2nc(/C(C#N)=C\c3ccc(-c4ccccc4C(=O)O)o3)[nH]c2cc1C 14.2%, CN1CCCC(OC(=O)c2ccccc2Br)C1 (configuration not stated) 67%, S=C(Nc1ccc(N2CCOCC2)cc1)Nc1ccc2nc(-c3ccco3)c(-c3ccco3)nc2c1 43.1%, O=C(Cc1ccc(NC(=O)C2CCCN(C(=O)C3CCCCC3)C2)cc1)Nc1cccc(C(=O)N2CCCC2)c1 (configuration not stated) 13.2%, O=C(Nc1nc(-c2nc3ccccc3s2)cs1)C1COc2ccccc2O1 (configuration not stated) 43.4%, CC(C)(C)NCc1cc(Cl)ccc1OCc1cccs1 47%, O=C(c1cc(Cl)ccc1O)N1CCN(S(=O)(=O)c2cccs2)CC1 683%, O=c1cc2oc3cc(O)c(O)cc3c(-c3ccccc3O)c-2cc1O 16.1%, CS(=O)(=O)Nc1ccc(C2=NN(C(=O)CCCC(=O)O)C(c3cccs3)C2)cc1 (configuration not stated) 61.2%, CCOc1ccc(N(C)c2ccc(/C=C3/SC(=S)NC3=O)cc2)cc1 20.5%, Cc1nn(C)c(NC(=O)c2ccccc2Cl)c1Cl 59.1%, Nc1c(S(=O)(=O)c2ccccc2)c2nc3ccccc3nc2n1Cc1ccco1 79.2%, O=c1[nH][nH]c(C(F)(F)F)c1C=Nc1cccc(Cl)c1 60%, CC(C)NC(=O)/C(C#N)=C\c1ccc(N(C)C)o1 215%, COc1ccc2c3c(cccc13)C(=O)CC2 18.7%, Cc1cc(C)c(C#N)c(SCc2nnc(-c3ccccc3)o2)n1 50.8%, O=C(NCC1CCCO1)c1ccc2c(c1)C(=O)N(c1cccc([N+](=O)[O-])c1)C2=O (configuration not stated) 31.3%, OC(CNCC1CCCO1)Cn1c2ccc(Br)cc2c2cc(Br)ccc21 (configuration not stated) 34.1%, COc1cc(/C=C2\CCC(C)C3=C(c4cc(OC)c(OC)c(OC)c4)C(C#N)=C(N)OC32)cc(OC)c1OC (configuration not stated) 36.4%, Cc1cc2nc3c(=O)n(CCc4ccccc4)c(=O)[nH]c3nc2cc1N 17.3%, O=C(Nc1cccc2c1N(C(=O)c1ccco1)CCC2)c1ccco1 25.9%, Nc1c(C(=O)C2CC2)sc2nc(-c3cccs3)cc(C(F)(F)F)c12 18.1%, N/C(COc1cc(Cl)cc(Cl)c1)=N\O 153%, CCOC(=O)c1sc2nc(C)nc(SCC(=O)NC3CCS(=O)(=O)C3)c2c1C (configuration not stated) 32.3%, O=C(/C=C/c1cn(CC(O)CN2CCCCCC2)c2ccccc12)c1cccs1 (configuration not stated) 13.4%, O=C(CN1C(=O)c2ccccc2C1=O)NCc1ccc(N2CCOCC2)cc1 12.4%, CCCCN1C(=O)/C(=C/C=C2\Oc3ccccc3N2CC)SC1=S 53.5%, CC(/C=C/c1ccc(N(C)C)cc1)=N/N=C1/NC(=O)CC(C(=O)Nc2ccc(Cl)cc2)S1 (configuration not stated) 14.4%, CC1(C)c2ccccc2N2CC(=O)N(CC(N)=O)C21C (configuration not stated) 70.2%, O=C(OCCN1C(=O)c2cccc3c(N4CCOCC4)ccc(c23)C1=O)c1ccc(Cl)cc1Cl 39.1%, Fc1ccc(CNC(=S)NCc2ccc(F)cc2)cc1 54.8%, Nc1ccc2nc3c(=O)n(C4CCCCC4)c(=O)[nH]c3nc2c1 16.6%, CCOc1ccc2ccccc2c1CNCCN1CCOCC1 27%

activation, inactive:
C#CCOCCOCCOCCNc1nc(N2CCN(C(=O)CCCCCCCCCCNC(=O)[C@@H](CCSC)n3cc(CCO)nn3)CC2)nc(N2CCN(C(=O)CCCCCCCCCCNC(=O)[C@H](CCSC)n3cc(CCO)nn3)CC2)n1 3.03%, CC1=C(C#N)C(=O)OC(C)(C)C1 10.4%, N#C/C(=C\c1ccc(N2CCOCC2)o1)C(=O)N1CCOCC1 6.09%, O=C(OCCN1CCCCC1)c1ccccc1Br 3.85%, COC(=O)c1ccc(S(=O)(=O)N(CCO)Cc2ccccc2)n1C 6.61%, O=C(NCc1csc2ccccc12)Nc1cc(Cl)cc(Cl)c1 7.6%, CC(C)/C=C1\CC/C(=C\c2ccc(N(C)C)cc2)C1=O 5.2%, O=S(=O)(Nc1nc2ccccc2nc1N1CCN(c2ccccn2)CC1)c1ccc(Cl)cc1 0.27%, c1ccc2c(c1)CCCN2Cc1nnnn1CC1CCCO1 (configuration not stated) 7.11%, O=C(NCCc1ccccc1)C1CCN(c2ncccn2)CC1 2.88%, CCOC(=O)C1=C(COC(=O)c2ccc3ccccc3c2O)NC(=O)NC1C (configuration not stated) 6.83%, CCN1CC=C2C(C#N)=C(N)C(C#N)(C#N)[C@H](c3ccoc3)[C@H]2C1 -0.65%, CN(C)S(=O)(=O)c1ccc(C(=O)Oc2cc(=O)[nH]c3ccccc23)cc1 10.2%, CC(=NNC(=O)c1ccncc1)c1ccc2ccccc2c1O 6.88%, Cc1cc(C)n(CC(O)COc2ccccc2)n1 (configuration not stated) 6.17%, C=CCN1C(=O)/C(=C\C=C2\N(C)c3ccccc3C2(C)C)SC1=S 3.44%, Cc1ccc(S(=O)(=O)N2CCOCC2)cc1C(=O)N1C(=O)c2cccc(N)c2C1=O 8.84%, Cc1nc2ccc(Cl)cc2nc(C)/c1=N\O 6.95%, CCc1cc[n+](-c2nc3ccccc3nc2[N-]S(=O)(=O)c2ccc(Br)s2)cc1 -1.89%, CCOc1ccc(NC(=O)/C(C#N)=C\c2ccc(N3CCCC3)c(C)c2)cc1 1.35%, CCNC(=O)COc1ccc(-c2ccccc2)cc1 4.33%, Cc1cc(S(=O)(=O)Nc2c(C)nn(C)c2C)c(Cl)cc1Cl 10.6%, CCc1ccc(/C=N/n2c(C)cc(C)c(C#N)c2=O)cc1 7.16%, O=C(N1CCOCC1)N1CCN(c2ccc(F)cc2)CC1 2.34%, C=C1CCN(C(CC(C)C)C(=O)OC)S(=O)(=O)c2ccccc21 (configuration not stated) 4.69%, CC1(C)CC(=O)C=C(NCc2ccc(Cl)c(Cl)c2)C1 3.4%, CC(=O)NC(Cc1ccc(F)c(F)c1)C(=O)NC1CCN(S(=O)(=O)c2ccc(C)cc2)CC1 (configuration not stated) 6.59%, O=C1CSC(=S)N1c1ccc(O)cc1 4.53%, O=c1cc(CN2CCCc3ccccc32)nc2sccn12 5.39%, CCC12OC(=N)C(C#N)(C1C)C(C#N)(C#N)C(c1ccccc1)O2 (configuration not stated) 2.9%, CCOC(=O)C1C(=O)NC(SCC(N)=O)=C(C#N)C1c1ccccc1OCC (configuration not stated) 2.57%, COc1ccc(CCNC(=O)CN(C)S(=O)(=O)c2ccc3c(c2)CCC(=O)N3)cc1OC 8.22%, O=C(Nc1ccccc1)OC1CCC2CC1CCC2OC(=O)Nc1ccccc1 (configuration not stated) 7.87%, O=C(NCCCN1CCOCC1)C(=O)NCc1ccco1 9.34%, O=C(Cn1c(C(F)(F)F)nc2ccccc21)NCCN1CCCC1 -3.29%, Nc1ccc(CCNc2ncnc3c2ncn3[C@@H]2O[C@H](CO)[C@@H](O)[C@H]2O)cc1 7.47%, Cc1cccc(NC(=O)c2ccc(C(=O)c3ccccc3)cc2)n1 9.46%, Oc1[nH]c2ccccc2c1N=Nc1ccccc1F 2.72%, CC1CC(C)(C)NC(=S)N1CCCC(=O)Nc1ccccc1F (configuration not stated) -0.32%, COc1cccc(/C=C(/C#N)c2nc3ccccc3[nH]2)c1OC(C)C(=O)O (configuration not stated) 5.66%, CCOC(=O)CN1C(=O)N[C@@H](c2cccc(C(F)(F)F)c2)C(C(=O)OC)=C1C 1.28%, CCC(C)[C@H](NC(=O)N1CCC(C)CC1)C(=O)OC (some centres not stated) 11.1%, COc1ccc(-n2nc3c(N4CCC(C(=O)NCc5ccco5)CC4)nnc(C)c3c2C)cc1 4.51%, COC(=O)c1[nH]c2ccc(C)cc2c1NC(=O)C(C)N1CCN(C2CCCCC2)CC1 (configuration not stated) 10.5%, CCOc1ccc(NC(=S)c2ccncc2)cc1 6.9%, CCCc1ccc(OCc2ccc(C(=O)NN)o2)c(OC)c1 7.64%, CN1/C(=C\C=C2/SC(=S)NC2=O)C(C)(C)c2ccccc21 10.1%, CCc1ccccc1SCc1noc(C(=O)NCC2CCCO2)c1C(=O)O (configuration not stated) 10.6%, c1ccc(CCCN2CCN(c3ccccc3)CC2)cc1 7.15%
